The pIC50 is the IC50 on a negative log10 scale, so that one unit is a factor of ten.

Each structure is given as a SMILES string. pIC50: −log10 of the molar value. A value given as a limit tells only on which side of the number the result lay.

In assay [1] the target is Stromelysin-1 (Homo sapiens) (UniProt P08254). The experiment in a line: Inhibition recombinant MMP3 at 100 uM. More on the design: scale not given: the % may be the effect or the level left. An outline of the steps: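 ProMMP-3 was expressed in E. coli and folded from inclusion bodies. It was activated with 5 μg/mL chymotrypsin at 37 °C for 2 h, and chymotrypsin was then inactivated with 2 mM diisopropylfluorophosphate. Active concentration was set by N-TIMP-1 titration, with Knight fSSP or NFF-3 as substrate.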

Assay [2] addresses Matrix metalloproteinase-9 (Homo sapiens) (UniProt P14780). In words: Inhibition recombinant MMP9 at 100 uM. Also on record: scale not given: the % may be the effect or the level left. A digest of the protocol: (§1)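 Pro-enzyme (MMP-8 expressed in CHO-K1 cells; MMP-9 recombinant) was activated with 1 mM APMA for 1 h at 37 °C. Active enzyme concentration was determined by titration with recombinant N-TIMP-1, using Knight fSSP or NFF-3 substrate.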

Assay [3] deals with 72 kDa type IV collagenase (Homo sapiens) (UniProt P08253). The experiment in a line: Inhibition recombinant MMP2 at 100 uM. More on the design: scale not given: the % may be the effect or the level left.
Assay [4] has as its target Macrophage metalloelastase (Homo sapiens) (UniProt P39900). In words: Inhibition recombinant MMP12 at 100 uM. More on the design: scale not given: the % may be the effect or the level left. A digest of the protocol: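 Recombinant MMP-12 was expressed directly in active form, with no zymogen activation step. Active concentration was determined by recombinant N-TIMP-1 titration, with Knight fSSP or NFF-3 as substrate.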

Assay [5] concerns the target Neutrophil collagenase (Homo sapiens) (UniProt P22894). The experiment in a line: Inhibition recombinant MMP8 expressed in CHO-K1 cells at 100 uM. Also on record: scale not given: the % may be the effect or the level left. Format: cell-based. An outline of the steps: as §1
Assay [6] has as its target T1, Interstitial collagenase (Homo sapiens) (UniProt P03956).
T1 sequence (whole entry): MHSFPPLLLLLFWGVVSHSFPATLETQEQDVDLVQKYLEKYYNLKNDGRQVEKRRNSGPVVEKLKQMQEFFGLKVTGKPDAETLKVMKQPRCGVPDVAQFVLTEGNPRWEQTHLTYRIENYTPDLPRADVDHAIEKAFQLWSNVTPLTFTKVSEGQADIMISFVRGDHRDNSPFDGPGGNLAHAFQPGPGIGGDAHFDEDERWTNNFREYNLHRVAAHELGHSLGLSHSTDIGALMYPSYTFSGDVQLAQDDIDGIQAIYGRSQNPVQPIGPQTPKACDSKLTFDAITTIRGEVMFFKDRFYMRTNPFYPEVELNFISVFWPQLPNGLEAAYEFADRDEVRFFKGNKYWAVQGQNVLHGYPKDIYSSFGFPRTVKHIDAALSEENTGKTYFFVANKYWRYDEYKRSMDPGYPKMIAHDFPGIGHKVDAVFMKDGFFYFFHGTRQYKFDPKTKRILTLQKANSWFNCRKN
In words: Inhibition recombinant MMP1 at 100 uM. More on the design: scale not given: the % may be the effect or the level left. A digest of the protocol: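 Enzyme source: proMMP-1 expressed in E. coli and refolded from inclusion bodies. Activated with 1 mM APMA plus 0.1 equiv MMP-3(Δ248-460) for 6 h at 37 °C. The MMP-3 fragment was then removed by size-exclusion chromatography. Active enzyme was quantified by titration with recombinant N-TIMP-1, using Knight fSSP or NFF-3 as substrate.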

Assay [7] has as its target T2, Collagenase 3 (Homo sapiens, UniProt P45452). In words: Activity of human recombinant MMP13. Also on record: concentration or dose not given beside the values. A digest of the protocol:
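Recombinant full-length human proMMP-13, activated with 1 mM APMA for 2 h at 37 °C and active-site titrated with N-TIMP-1. Run in 1536-well format in Tris·HCl pH 7.5, 100 mM NaCl, 10 mM CaCl2, 0.05% Brij-35, 0.3% DMSO. Triple-helical FRET substrate fTHP-15 (Mca/Dnp). Stopped with EDTA after 4 h at 25 °C; fluorescence read at ex 325/em 450 nm. Dose-response in triplicate, 10-point 1:3 dilutions from 40 μM; IC50 from four-parameter sigmoidal fit.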

The target of assay [8] is T2, Collagenase 3. The experiment in a line: Inhibition of human recombinant MMP13 expressed in Escherichia coli.

Chain of 72 kDa type IV collagenase (Homo sapiens) (P08253 110-660 limits assumed): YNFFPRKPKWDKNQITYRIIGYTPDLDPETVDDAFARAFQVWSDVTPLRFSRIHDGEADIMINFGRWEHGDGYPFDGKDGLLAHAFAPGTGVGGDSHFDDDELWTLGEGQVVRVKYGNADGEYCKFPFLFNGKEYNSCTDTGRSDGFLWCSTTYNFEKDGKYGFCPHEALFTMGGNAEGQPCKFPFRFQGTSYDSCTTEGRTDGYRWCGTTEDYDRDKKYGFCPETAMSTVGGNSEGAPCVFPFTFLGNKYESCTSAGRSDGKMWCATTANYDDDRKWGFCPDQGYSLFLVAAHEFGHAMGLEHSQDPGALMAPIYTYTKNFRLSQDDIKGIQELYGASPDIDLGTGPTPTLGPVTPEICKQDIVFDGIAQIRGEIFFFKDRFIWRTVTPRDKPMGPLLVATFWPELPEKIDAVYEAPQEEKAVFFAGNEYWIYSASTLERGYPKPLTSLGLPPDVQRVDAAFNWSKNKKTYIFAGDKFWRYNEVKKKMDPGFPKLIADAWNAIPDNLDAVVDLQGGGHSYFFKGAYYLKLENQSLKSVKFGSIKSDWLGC
Chain of Neutrophil collagenase (Homo sapiens) (P22894 101-467 limits assumed): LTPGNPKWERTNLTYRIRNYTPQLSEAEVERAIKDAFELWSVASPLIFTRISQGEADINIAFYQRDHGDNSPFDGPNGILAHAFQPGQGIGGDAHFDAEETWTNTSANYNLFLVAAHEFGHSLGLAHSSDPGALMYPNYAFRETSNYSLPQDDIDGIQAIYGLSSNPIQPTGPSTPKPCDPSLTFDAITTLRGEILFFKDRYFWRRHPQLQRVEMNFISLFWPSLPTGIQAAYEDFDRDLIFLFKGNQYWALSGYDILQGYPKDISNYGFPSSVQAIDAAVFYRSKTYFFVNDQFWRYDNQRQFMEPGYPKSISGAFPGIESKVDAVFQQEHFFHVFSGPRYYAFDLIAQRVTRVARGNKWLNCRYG
Chain of Matrix metalloproteinase-9 (Homo sapiens) (P14780 whole entry): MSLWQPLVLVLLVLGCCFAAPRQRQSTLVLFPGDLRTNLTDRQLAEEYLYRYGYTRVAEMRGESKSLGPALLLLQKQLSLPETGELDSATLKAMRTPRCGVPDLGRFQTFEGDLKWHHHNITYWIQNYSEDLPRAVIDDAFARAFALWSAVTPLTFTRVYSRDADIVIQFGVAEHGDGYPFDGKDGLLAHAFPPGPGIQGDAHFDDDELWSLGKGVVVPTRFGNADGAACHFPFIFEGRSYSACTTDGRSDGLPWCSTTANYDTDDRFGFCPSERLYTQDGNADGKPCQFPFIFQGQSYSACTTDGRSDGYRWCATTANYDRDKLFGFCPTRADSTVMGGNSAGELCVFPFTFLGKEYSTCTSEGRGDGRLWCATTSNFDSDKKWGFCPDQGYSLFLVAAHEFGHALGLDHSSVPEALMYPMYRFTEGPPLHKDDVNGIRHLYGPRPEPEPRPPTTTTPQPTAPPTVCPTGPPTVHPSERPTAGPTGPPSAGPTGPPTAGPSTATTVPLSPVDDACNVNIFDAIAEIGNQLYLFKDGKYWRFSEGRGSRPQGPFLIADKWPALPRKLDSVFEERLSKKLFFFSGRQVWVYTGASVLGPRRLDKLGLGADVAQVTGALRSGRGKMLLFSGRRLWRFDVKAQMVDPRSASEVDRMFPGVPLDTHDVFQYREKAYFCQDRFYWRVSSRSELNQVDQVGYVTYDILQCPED
Chain of Stromelysin-1 (Homo sapiens) (P08254 100-477 limits assumed): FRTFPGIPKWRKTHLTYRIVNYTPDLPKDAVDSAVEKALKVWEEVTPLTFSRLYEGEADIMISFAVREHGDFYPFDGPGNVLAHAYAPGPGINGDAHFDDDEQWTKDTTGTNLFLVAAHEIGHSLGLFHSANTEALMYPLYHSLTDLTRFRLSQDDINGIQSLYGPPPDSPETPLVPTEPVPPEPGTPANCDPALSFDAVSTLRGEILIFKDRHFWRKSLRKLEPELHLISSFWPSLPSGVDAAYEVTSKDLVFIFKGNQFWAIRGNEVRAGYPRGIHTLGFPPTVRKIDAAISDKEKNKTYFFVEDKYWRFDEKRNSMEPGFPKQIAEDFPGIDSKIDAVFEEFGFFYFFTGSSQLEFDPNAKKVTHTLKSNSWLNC
Chain of Macrophage metalloelastase (Homo sapiens) (P39900 106-470 limits assumed): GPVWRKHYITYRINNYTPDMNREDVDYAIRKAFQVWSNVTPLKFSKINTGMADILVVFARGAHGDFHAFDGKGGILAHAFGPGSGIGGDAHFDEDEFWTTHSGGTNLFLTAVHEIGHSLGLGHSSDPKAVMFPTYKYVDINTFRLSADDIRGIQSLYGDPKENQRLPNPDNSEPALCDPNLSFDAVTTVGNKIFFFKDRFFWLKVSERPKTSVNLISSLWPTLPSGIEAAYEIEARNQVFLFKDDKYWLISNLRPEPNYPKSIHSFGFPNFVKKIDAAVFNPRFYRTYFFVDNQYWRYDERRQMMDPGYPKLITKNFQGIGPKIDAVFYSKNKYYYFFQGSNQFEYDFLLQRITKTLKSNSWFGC

`O=C1NC(=O)C(CCc2ccncc2)(C2CCCCC2)C(=O)N1`: the Activity in assay [1] was 96%; in assay [2], 27%; in assay [3], 49%; in assay [4], 21%; in assay [5], 50%; in assay [6], 47%. In addition, the Activity at Collagenase 3 [7] worked out at 35%.

In the case of `C=CCN1C(=O)/C(=C2/Sc3ccccc3N2CCCS(=O)(=O)O)SC1=S`, the Activity in assay [1] is 100%; in assay [2], 100%; in assay [3], 100%; in assay [4] it was 100%; in assay [5], 100%; in assay [6], 96%. For the same compound, the Activity at Collagenase 3 [7] was 36%.

As for `COc1cc(OC)cc(-c2nnc(Nc3nc4c(F)cccc4s3)o2)c1`, the Activity came out at 95% in assay [1]; 75% in assay [2]; 73% in assay [3]; 64% in assay [4]; 36% in assay [5]; 96% in assay [6]. For the same compound, on Collagenase 3 [7], the Activity was found to be 35%.

In the case of `CCN1C(=O)/C(=C2/Sc3ccccc3N2CCCS(=O)(=O)O)SC1=S`, the Activity was 90% in assay [1]; 14% in assay [2]; 80% in assay [3]; 94% in assay [4]; 100% in assay [5]; 88% in assay [6]. Besides, on Collagenase 3 [7], the Activity was 4%.

In the case of `Cc1nn(-c2ccccc2)c2sc(-c3nnc(S)o3)cc12`, on Collagenase 3 [8], the pIC50 is 6.05. Besides, the Activity in assay [1] was found to be 75%; in assay [2], 100%; in assay [3], 100%; in assay [4], 75%; in assay [5] it was 32%; in assay [6], 68%. Moreover, the Activity on Collagenase 3 [7] was determined as 45%.

As to `COC(=O)c1ccc(CSc2nc(O)c3c(-c4cccs4)csc3n2)o1`, the Activity in assay [1] was 92%; in assay [2], 100%; in assay [3], 100%; in assay [4], 92%; in assay [5] it was 94%; in assay [6], 93%. Further, the Activity at Collagenase 3 [7] came out at 42%.

`O=C1NC(=O)C(CCc2ccncc2)(c2ccccc2)C(=O)N1`: the Activity came to 87% in assay [1]; 3% in assay [2]; 17% in assay [3]; 1% in assay [4]; 8% in assay [5]; 27% in assay [6]. In addition, on Collagenase 3 [7], the Activity was determined as 14%.

For the compound `COc1ccc(C2C(C(C)=O)=C(C)N=c3s/c(=C\c4cc(C)n(C)c4C)c(=O)n32)c(OC)c1` (stereo unspecified), at Collagenase 3 [8], the pIC50 was < 4.40.

`COc1cc(-n2nc(C)c3c2OC(N)=C(C#N)C3c2ccccc2)c(Cl)c(Br)c1O` (stereo unspecified): the pIC50 on Collagenase 3 [8] was < 4.40.

With `COc1ccc(CSc2nc(C)cc(O)n2)cc1`, the Activity in assay [1] is 97%; in assay [2] it was 66%; in assay [3], 47%; in assay [4], 72%; in assay [5], 80%; in assay [6], 98%. Besides, the Activity at Collagenase 3 [7] was 25%.

Consider `O=C(CSCc1nc(O)n[nH]1)NCCOc1cccc(Oc2ccccc2)c1`, for which the Activity in assay [1] worked out at 96%; in assay [2], 27%; in assay [3] it was 19%; in assay [4], 33%; in assay [5] it was 34%; in assay [6], 85%. Further, the Activity at Collagenase 3 [7] worked out at 35%.

As for `O=C(O)CCC(NS(=O)(=O)c1ccc(-c2ccccc2)cc1)C(=O)O` (stereo unspecified), the pIC50 on Collagenase 3 [8] is 5.68. Moreover, the Activity in assay [1] amounted to 63%; in assay [2], 14%; in assay [3] it was 7%; in assay [4] it was 2%; in assay [5] it was 2%; in assay [6], 25%. The Activity on Collagenase 3 [7] worked out at 4%.

Regarding `CCCCCCOc1ccc(C(CC(=O)O)C(N)=O)cc1` (stereo unspecified), the Activity turned out to be 43% in assay [1]; 0% in assay [2]; 0% in assay [3]; 0% in assay [4]; 10% in assay [5]; 91% in assay [6]. Also, the Activity at Collagenase 3 [7] was 15%.

With `CCOC(=O)C1CCCN(c2nc3ccccc3nc2C(C#N)C(=O)OCC)C1` (stereo unspecified), at Collagenase 3 [8], the pIC50 is 4.88.

On to `Oc1nc(SCc2ccc(Cl)cc2)nc2c1CCC2`, for which the pIC50 on Collagenase 3 [8] was 4.99.

In the case of `CCOC(=O)/C(C#N)=C1/C=Nc2ccccc2N1`, on Collagenase 3 [8], the negative-log IC50 (pIC50) was 5.47. The Activity in assay [1] worked out at 96%; in assay [2], 99%; in assay [3], 100%; in assay [4] it was 100%; in assay [5], 80%; in assay [6] it was 94%. At Collagenase 3 [7], the Activity is 62%.

Source of the values: ChEMBL document CHEMBL1140992, “High throughput screening of potentially selective MMP-13 exosite inhibitors utilizing a triple-helical FRET substrate” (Bioorg Med Chem, 2009).
